Test results from ChEMBL document CHEMBL1153540, “Structure-based optimization of arylamides as inhibitors of soluble epoxide hydrolase” (J Med Chem, 2009).

Legend:
[1] = Plasma concentration in Sprague-Dawley rat at 5 mg/kg, po after 4 hrs by LC-MS/MS analysis; format: ADME, organism-based; set-up: dose 5 mg/kg, route oral
In short: (§1)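 Male Sprague-Dawley rats fitted with jugular catheters, fed, three per compound, dosed orally at 5 mg/kg. Vehicle was 1% CMC/0.2% Tween80 in water, or 80% PEG 400/20% pH 2 30 mM citric acid, depending on compound. Serial heparinized blood taken at 1, 2, 4 and 6 h. Plasma proteins precipitated with acetonitrile; compound quantified by LC/MS/MS in MRM mode.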

[2] = Aqueous solubility at pH 7.4; format: physicochemical
[3] = Plasma concentration in Sprague-Dawley rat at 5 mg/kg, po after 2 hrs by LC-MS/MS analysis; format: ADME, organism-based; set-up: dose 5 mg/kg, route oral; in short: as §1
[4] = Plasma concentration in Sprague-Dawley rat at 5 mg/kg, po after 1 hr by LC-MS/MS analysis; format: ADME, organism-based; set-up: dose 5 mg/kg, route oral; in short: as §1

| SMILES | concentration at 4 h [1] [nM] | solubility [2] [µg/mL] | concentration at 2 h [3] [nM] | concentration at 1 h [4] [nM] |
| --- | --- | --- | --- | --- |
| CS(=O)(=O)c1ccc(C(CCNC(=O)c2ccc(C#N)cc2)c2ccc(F)cc2)cc1 (stereo not given) | 3600 |  |  |  |
| O=C(NCCC(c1ccc(F)cc1)c1ccc(F)cc1)c1ccc(OCC(F)(F)F)nc1 | 100 | < 0.1 | 200 | 300 |
